Laboratory results published in ChEMBL document CHEMBL1629681 (Antimicrob Agents Chemother, 2010).

Key:
Assay type in all cases: ADME, organism-based
[1] = Cmax in patient with end-stage renal failure undergoing genius system-mediated dialysis at 4 mg/kg, iv after 2 hrs by LC/MS/MS analysis; design: dose 4 mg/kg, route intravenous; conditions: human, in vivo
Procedure, shortened: (§1)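 End-stage renal failure patients on 6-h Genius dialysis, hemodialysis or hemodiafiltration received a single 2-h iv infusion of 4 mg/kg. Venous plasma sampled before dosing and at 1, 2, 3, 4, 6 and 6.5 h from a site other than the infusion line, stored at −20°C. Quantified by LC-MS-MS against a 30 to 5,000 ng/ml calibration, analysed noncompartmentally.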

[2] = Terminal half life in human with normal renal function; conditions: in vivo, read-out: beta t1/2 (converted)
[3] = Cmax in patient with end-stage renal failure undergoing hemodialysis at 4 mg/kg, iv after 2 hrs by LC/MS/MS analysis; design: dose 4 mg/kg, route intravenous; conditions: human, in vivo; procedure, shortened: as §1
[4] = Cmax in patient with end-stage renal failure undergoing hemodiafiltration at 4 mg/kg, iv after 2 hrs by LC/MS/MS analysis; design: dose 4 mg/kg, route intravenous; conditions: human, in vivo; procedure, shortened: as §1

Structure (SMILES): C[C@@H](c1ncncc1F)[C@](O)(Cn1cncn1)c1ccc(F)cc1F [VORICONAZOLE]
- Cmax [1]: 1800 ng/mL
- half-life [2]: 7 h
- Cmax [3]: 1700 ng/mL
- Cmax [4]: 1900 ng/mL
